Measured values of several laboratories.
Compare with care: the assays were run in different laboratories.
Read-out: enzyme activity
Mode: inhibitor
FGFR1: Fibroblast growth factor receptor 1 (FGFR1, Homo sapiens, UniProt P11362)

CC(C)(O)[C@H]1CC[C@H](Nc2ccc3ncc(-c4cccc(C(F)(F)F)c4)n3n2)CC1 — remaining activity (FGFR1; 1 µM): 97%
COc1cc(Nc2cnc(C#N)c(O[C@H](C)CN(C)C)n2)ncc1-c1cnn(C)c1 — remaining activity (FGFR1; radiometric; 1 µM): 107%
CC(C)(C)c1nc(-c2cccc(NS(=O)(=O)c3c(F)cccc3F)c2F)c(-c2ccnc(N)n2)s1 — remaining activity (FGFR1; radiometric; 1 µM): 89%
Cc1sc(C(=O)NC2COC2)cc1-n1cc(NC(=O)Nc2c(F)cccc2Cl)cn1 — remaining activity (FGFR1; 10 µM): 114%
Cc1cnc(NC2CCOCC2)nc1-n1cnc(C(=O)NC(CN)c2cc(F)cc(Cl)c2)c1 (stereo not drawn) — remaining activity (FGFR1; radiometric; 1 µM): 118%
CCN(CC)c1ccc(C2=NNC(=O)CC2C)cc1[N+](=O)[O-] (stereo not drawn) — remaining activity (FGFR1; 10 µM): 90%
O=C(Nc1cnn(-c2csc(C(=O)NC3COC3)c2)c1)Nc1ccccc1Cl — remaining activity (FGFR1; 5 µM): 95.9%
Nc1nc(Nc2ccccc2)sc1C(=O)c1c(F)cccc1F — remaining activity (FGFR1; 10 µM): 64%
Cc1[nH]c(/C=C2\C(=O)Nc3ccc(F)cc32)c(C)c1C(=O)N[C@H]1CCN(C(=O)N(C)C)C1 — remaining activity (FGFR1; 0.1 µM): 122%
Cn1c(=O)n(-c2ccc(C(C)(C)C#N)cc2)c2c3cc(-c4cnc5ccccc5c4)ccc3ncc21 — remaining activity (FGFR1; 10 µM): 106%
CCN(CC)CCNC(=O)c1c(C)[nH]c(/C=C2\C(=O)Nc3ccc(F)cc32)c1C — remaining activity (FGFR1; 0.1 µM): 79%
CCCOc1ccc(OC)c(F)c1C(=O)c1ccc(C(=O)N[C@@H]2CNC[C@H]2NC(=O)c2ccc3[nH]ncc3c2)cc1 — remaining activity (Fibroblast growth factor receptor 1 (FGFR1, Homo sapiens, UniProt P11362, V561M); 10 µM): 23%
